# ChEMBL document CHEMBL1914358, “Virtual screening targeting the urokinase receptor, biochemical and cell-based studies, synthesis, pharmacokinetic characterization, and effect on breast tumor metastasis” (J Med Chem, 2011)
# Calls of active or inactive are those of the source. The calls are words filed in the database; no cut-off is given here.
# How the values were obtained:
# Cytochrome P450 2C9 = Cytochrome P450 2C9 (Homo sapiens, UniProt P11712); assay: Inhibition of CYP2C9 at 1 uM by fluorsecence-based assay; type: ADME
# Sequence of Cytochrome P450 2C9 (P11712 whole entry): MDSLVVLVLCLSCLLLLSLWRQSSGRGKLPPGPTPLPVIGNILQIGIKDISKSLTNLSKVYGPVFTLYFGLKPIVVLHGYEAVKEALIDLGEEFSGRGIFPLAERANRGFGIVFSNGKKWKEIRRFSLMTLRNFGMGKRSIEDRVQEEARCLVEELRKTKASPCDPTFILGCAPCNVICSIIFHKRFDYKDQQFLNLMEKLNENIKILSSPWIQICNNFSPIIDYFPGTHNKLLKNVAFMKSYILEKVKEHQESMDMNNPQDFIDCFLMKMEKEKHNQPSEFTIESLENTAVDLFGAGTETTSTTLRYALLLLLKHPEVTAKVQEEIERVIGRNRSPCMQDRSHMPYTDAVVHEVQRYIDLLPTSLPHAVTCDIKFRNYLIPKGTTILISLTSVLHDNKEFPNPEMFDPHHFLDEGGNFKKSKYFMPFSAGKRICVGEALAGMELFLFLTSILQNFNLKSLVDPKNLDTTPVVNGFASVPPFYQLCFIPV
# How it was run: (§1)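 Fluorescence-based CYP2C9 assay measuring inhibition of fluorescent substrate metabolism at the stated concentration. Sulphaphenazole at 5 μM served as positive control.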
# Nucleic Acid [1] = assay: Displacement of ethidium bromide from salmon sperm DNA at 10 uM by fluorescence assay; type: nucleic-acid assay; conditions: Salmonidae
# How it was run: (§2)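 Fluorescent intercalator displacement: loss of fluorescence from ethidium bromide bound to salmon sperm DNA, excitation 530 nm, at the stated compound concentration.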
# MDA-MB-231 [2] = assay: Induction of necrosis in human MDA-MB-231 cells at 50 uM after 24 hrs by annexin V-FITC and propidium iodide staining relative to control; type: functional
# How it was run: (§3)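 MDA-MB-231 grown in DMEM/10% FBS with penicillin/streptomycin, 37 °C, 5% CO2, to 80–90% confluence; exposed to compound or 1% DMSO control for 24 h. Cells detached, washed in cold PBS, 1×10^5 cells in binding buffer stained with annexin V-FITC and propidium iodide 15 min at 25 °C in the dark, analysed by flow cytometry; apoptotic = annexin V+/PI−, necrotic = annexin V+/PI+.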
# [3] = target: Urokinase plasminogen activator surface receptor (Homo sapiens, UniProt Q03405); assay: Displacement of […] peptide from human uPAR expressed in drosophila S2 cells by fluorescence polarization assay
# Sequence of Urokinase plasminogen activator surface receptor (Q03405 whole entry, the tested form may be a part): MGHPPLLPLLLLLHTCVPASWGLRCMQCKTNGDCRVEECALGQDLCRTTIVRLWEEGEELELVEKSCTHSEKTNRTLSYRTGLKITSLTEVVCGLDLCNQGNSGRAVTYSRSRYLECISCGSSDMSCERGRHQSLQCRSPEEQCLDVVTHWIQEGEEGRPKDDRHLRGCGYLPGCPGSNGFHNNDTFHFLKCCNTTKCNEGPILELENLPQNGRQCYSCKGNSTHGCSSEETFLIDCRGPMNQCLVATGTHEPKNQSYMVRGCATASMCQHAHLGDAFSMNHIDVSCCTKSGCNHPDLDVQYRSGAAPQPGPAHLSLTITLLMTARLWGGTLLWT
# How it was run: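 Soluble human uPAR (residues 1-283), from stably transfected Drosophila S2 cells, was used at 500 nM with 100 nM AE147-FAM. Inhibitor range 0.78-100 μM in 0.01% Triton X-100/PBS, final 2% DMSO, triplicate. Polarization was read immediately at room temperature (ex 485/em 530 nm).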
# CYP2C9 [4] = target: T1, CYP2C9 (Homo sapiens, UniProt P11712); assay: Inhibition of CYP2C9 at 25 uM by fluorsecence-based assay; type: ADME; how it was run: as §1
# T1 sequence (P11712 whole entry): as the sequence (P11712 whole entry) above
# Nucleic Acid [5] = assay: Displacement of ethidium bromide from salmon sperm DNA at 25 uM by fluorescence assay; type: nucleic-acid assay; conditions: Salmonidae; how it was run: as §2
# MDA-MB-231 [6] = assay: (§4) Inhibition of human MAPK phosphorylation in MDA-MB-231 cells at 100 uM after 30 mins by Western blot analysis; type: cell-based
# How it was run: (§5)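 MDA-MB-231 cells were exposed to 100 μM compound or 1% DMSO for 30 min and lysed in RIPA buffer with protease and phosphatase inhibitors. Equal protein was run on 4-12% gels under non-reducing conditions and transferred to nitrocellulose. Detection used HRP secondary antibody and chemiluminescence.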
# MDA-MB-231 [7] = assay: Induction of apoptosis in human MDA-MB-231 cells assessed as apoptotic cells at 50 uM after 24 hrs by annexin V-FITC and propidium iodide staining (reference value: 4%); type: functional; how it was run: as §3
# [8] = target: T2, Matrix metalloproteinase-9 (Homo sapiens, UniProt P14780); assay: Inhibition of human MMP-9 activity in human MDA-MB-231 cells assessed as ECM degradation after 24 hrs by gelatin zymography assay; type: cell-based
# T2 sequence (P14780 whole entry): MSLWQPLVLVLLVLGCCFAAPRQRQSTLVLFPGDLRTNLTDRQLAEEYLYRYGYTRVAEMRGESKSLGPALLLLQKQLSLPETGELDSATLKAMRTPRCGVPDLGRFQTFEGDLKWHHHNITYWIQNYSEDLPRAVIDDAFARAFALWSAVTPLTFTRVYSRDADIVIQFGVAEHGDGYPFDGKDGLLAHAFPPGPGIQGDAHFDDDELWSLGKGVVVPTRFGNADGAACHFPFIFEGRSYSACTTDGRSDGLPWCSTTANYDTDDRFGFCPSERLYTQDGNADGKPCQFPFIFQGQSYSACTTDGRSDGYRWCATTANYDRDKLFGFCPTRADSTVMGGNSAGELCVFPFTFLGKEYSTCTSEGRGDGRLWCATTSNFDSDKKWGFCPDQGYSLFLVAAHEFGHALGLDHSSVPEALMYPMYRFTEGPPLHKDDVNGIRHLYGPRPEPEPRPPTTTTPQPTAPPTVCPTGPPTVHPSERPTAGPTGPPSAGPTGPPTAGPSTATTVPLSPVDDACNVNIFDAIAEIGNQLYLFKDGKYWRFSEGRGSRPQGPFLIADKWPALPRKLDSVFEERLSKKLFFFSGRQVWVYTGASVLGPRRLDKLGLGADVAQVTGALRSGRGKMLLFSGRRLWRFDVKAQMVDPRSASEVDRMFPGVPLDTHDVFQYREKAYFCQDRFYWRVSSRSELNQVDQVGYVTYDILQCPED
# Nucleic Acid [9] = assay: Displacement of ethidium bromide from salmon sperm DNA at 1 uM by fluorescence assay; type: nucleic-acid assay; conditions: Salmonidae; how it was run: as §2
# CYP2C9 [10] = target: T1, CYP2C9; assay: Inhibition of CYP2C9 at 5 uM by fluorsecence-based assay
# [11] = target: Proto-oncogene tyrosine-protein kinase Src (Homo sapiens) (UniProt P12931); assay: Inhibition of human SRC phosphorylation in MDA-MB-231 cells at 100 uM after 30 mins by Western blot analysis; type: cell-based; how it was run: as §5
# Sequence of Proto-oncogene tyrosine-protein kinase Src (Homo sapiens) (P12931 2-536 limits assumed): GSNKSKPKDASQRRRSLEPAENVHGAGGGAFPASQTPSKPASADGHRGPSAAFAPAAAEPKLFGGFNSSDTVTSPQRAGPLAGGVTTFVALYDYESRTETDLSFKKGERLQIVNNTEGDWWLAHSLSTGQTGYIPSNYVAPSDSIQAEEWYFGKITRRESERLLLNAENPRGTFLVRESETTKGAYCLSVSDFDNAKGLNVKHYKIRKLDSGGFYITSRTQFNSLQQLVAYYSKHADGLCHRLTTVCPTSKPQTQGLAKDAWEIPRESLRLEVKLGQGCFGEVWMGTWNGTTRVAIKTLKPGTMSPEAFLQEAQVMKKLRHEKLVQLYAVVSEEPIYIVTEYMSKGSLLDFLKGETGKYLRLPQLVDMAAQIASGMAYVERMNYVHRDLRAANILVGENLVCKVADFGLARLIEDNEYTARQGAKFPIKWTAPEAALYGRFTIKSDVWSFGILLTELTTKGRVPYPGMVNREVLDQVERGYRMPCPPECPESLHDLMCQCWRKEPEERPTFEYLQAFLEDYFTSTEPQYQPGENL
# [12] = system: hERG potassium channel KCNH2 (Homo sapiens); assay: Inhibition of human ERG potassium channel (hERG) at 10 uM by fluorescence polarization assay
# [13] = system: hERG potassium channel KCNH2 (Homo sapiens); assay: Inhibition of human ERG channel at 25 uM =
# [14] = system: hERG potassium channel KCNH2 (Homo sapiens); assay: Inhibition of human ERG potassium channel (hERG) at 1 uM by fluorescence polarization assay
# [15] = as §4; type: cell-based; conditions: MDA-MB-231, 0.5 h; how it was run: as §5
# [16] = target: Focal adhesion kinase 1 (Homo sapiens) (UniProt Q05397); assay: Inhibition of human FAK phosphorylation in MDA-MB-231 cells at 100 uM after 30 mins by Western blot analysis; type: cell-based; how it was run: as §5
# Sequence of Focal adhesion kinase 1 (Homo sapiens) (Q05397 2-1052 limits assumed): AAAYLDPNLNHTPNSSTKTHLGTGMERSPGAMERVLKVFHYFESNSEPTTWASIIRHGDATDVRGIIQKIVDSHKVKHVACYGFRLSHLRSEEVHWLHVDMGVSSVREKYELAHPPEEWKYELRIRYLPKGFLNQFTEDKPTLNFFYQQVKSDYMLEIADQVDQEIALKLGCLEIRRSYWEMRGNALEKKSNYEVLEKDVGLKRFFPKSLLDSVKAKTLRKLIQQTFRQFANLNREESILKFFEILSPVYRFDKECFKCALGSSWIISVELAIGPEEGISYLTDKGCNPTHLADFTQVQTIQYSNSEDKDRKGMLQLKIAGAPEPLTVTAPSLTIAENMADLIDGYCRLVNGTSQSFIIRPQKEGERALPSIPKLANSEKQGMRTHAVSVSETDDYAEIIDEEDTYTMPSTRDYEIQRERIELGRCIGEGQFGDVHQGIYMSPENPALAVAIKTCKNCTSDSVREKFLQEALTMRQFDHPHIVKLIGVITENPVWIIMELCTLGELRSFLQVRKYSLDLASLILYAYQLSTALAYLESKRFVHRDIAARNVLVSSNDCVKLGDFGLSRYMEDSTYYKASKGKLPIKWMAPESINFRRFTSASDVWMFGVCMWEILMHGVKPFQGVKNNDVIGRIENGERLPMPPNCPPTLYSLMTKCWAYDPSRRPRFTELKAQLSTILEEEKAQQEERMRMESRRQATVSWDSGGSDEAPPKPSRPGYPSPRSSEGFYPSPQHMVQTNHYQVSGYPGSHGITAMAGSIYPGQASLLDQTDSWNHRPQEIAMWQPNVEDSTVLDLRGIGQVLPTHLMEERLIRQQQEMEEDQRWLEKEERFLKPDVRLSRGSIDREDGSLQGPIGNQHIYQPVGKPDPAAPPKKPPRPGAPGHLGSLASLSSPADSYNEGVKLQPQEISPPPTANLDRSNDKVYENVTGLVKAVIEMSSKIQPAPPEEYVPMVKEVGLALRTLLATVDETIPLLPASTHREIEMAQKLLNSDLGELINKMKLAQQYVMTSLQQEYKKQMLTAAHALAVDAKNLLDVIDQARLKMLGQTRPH
# [17] = AUC (0 to infinity) in mouse at 50 mg/kg, po administered as single dose by HPLC-MS/MS analysis; conditions: plasma
# [18] = target: T2, Matrix metalloproteinase-9; assay: Inhibition of human MMP-9 activity in human MDA-MB-231 cells assessed as ECM degradation at 50 uM after 24 hrs by gelatin zymography assay; type: cell-based
# How it was run: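 Cells were treated with compound in serum-free medium for 24 h, and conditioned medium was concentrated and protein-normalized. Samples were run on 10% SDS gels containing 1 mg/ml gelatin. Clear bands were quantified after Coomassie staining.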
# [19] = system: hERG potassium channel KCNH2 (Homo sapiens); assay: Inhibition of human ERG potassium channel (hERG) at 25 uM by fluorescence polarization assay
# MDA-MB-231 [20] = assay: Antimetastatic activity in human MDA-MB-231 cells assessed as inhibition of cell migration after 3 hrs by transwell assay; type: functional, cell-based; conditions: MDA-MB-231, 3 h
# How it was run: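 Serum-starved (4 h) subconfluent cells, 5 × 10^4 in 0.1% FBS DMEM with compound or 1.0% DMSO, were placed in upper chambers of inserts with fibronectin-coated undersides (30 μg/ml). After 3 h at 37°C, 5% CO2, cells on the underside were methanol-fixed, hematoxylin-stained and counted in ten fields (×200). Triplicate; mean ± SE.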
# [21] = Toxicity in po dosed NOD/SCID mouse xenografted human […] cells; type: organism-based; conditions: in vivo
# [22] = Apparent oral clearance in mouse at 50 mg/kg administered as single dose by HPLC-MS/MS analysis; conditions: in vivo
# MDA-MB-231 [23] = assay: Antiproliferative activity against human MDA-MB-231 cells assessed as decrease in cell viability after 3 days by MTT assay; type: functional, cell-based; conditions: MDA-MB-231, 72 h
# How it was run: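 Cells were grown at 37°C in 10% FBS-DMEM with serially diluted compound, made from 5 mM DMSO stock diluted 1:50 in medium, for 3 days. Viability was read by MTT absorbance at 570 and 630 nm.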
# [24] = Antitumor activity against human […] cells xenografted in NOD/SCID mouse assessed as decrease in tumor volume at 150 mg/kg, po qd administered 18 days post-implantation measured after 68 days; type: functional; parameters: scale not given: the % may be the effect or the level left
# How it was run: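 Female NOD/SCID mice bearing mammary fat pad TMD-231 tumours were randomized and dosed from day 18 post-implantation by daily oral gavage at 150 mg/kg or vehicle (n = 11). Caliper measurements were taken over 68 days; volume = (shorter² × longer)/2.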
# MDA-MB-231 [25] = assay: Induction of apoptosis in human MDA-MB-231 cells at 50 uM after 24 hrs by annexin V-FITC and propidium iodide staining relative to control; type: functional; how it was run: as §3
# [26] = Half life in mouse at 100 mg/kg, po administered as single dose by HPLC-MS/MS analysis; type: ADME, organism-based; parameters: dose 100 mg/kg, route oral; conditions: in vivo
# TMB-231 = assay: Antitumor activity against human […] cells xenografted in NOD/SCID mouse assessed as reduction in lung metastatic lesions at 150 mg/kg, po qd administered 18 days post-implantation measured after 68 days; type: functional, organism-based; parameters: dose 150 mg/kg
# How it was run: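 Female NOD/SCID mice with mammary fat pad TMD-231 tumours received daily oral gavage at 150 mg/kg or vehicle from day 18 (n = 11). At study end lungs were removed and H&E stained. Metastasis number and size were assessed in 2-5 fields per sample and scored 1+ to 4+ relative to the highest sample by a blinded pathologist.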
# [27] = Cmax in mouse at 100 mg/kg, po administered as single dose after 5 hrs by HPLC-MS/MS analysis; type: ADME, organism-based; parameters: dose 100 mg/kg, route oral; conditions: in vivo
# HUVEC = assay: Antiangiogenic activity in human HUVEC cells assessed as inhibition of tube formation by matrigel-based tube formation assay
# MDA-MB-231 [28] = assay: Antimetastatic activity in human MDA-MB-231 cells assessed as inhibition of cell invasion after 3 hrs by transwell assay; type: functional, cell-based; conditions: MDA-MB-231, 3 h
# [29] = Tmax in mouse at 100 mg/kg, po administered as single dose by HPLC-MS/MS analysis; type: ADME, organism-based; parameters: dose 100 mg/kg, route oral; conditions: in vivo
# MDA-MB-231 [30] = assay: Antimetastatic activity in human MDA-MB-231 cells assessed as inhibition of cell adhesion after 90 mins by crystal violet staining; type: functional, cell-based; conditions: MDA-MB-231, 1.5 h
# How it was run: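 Wells were coated with 15 μg/ml fibronectin for 1 h at room temperature, then blocked with 3% heat-denatured BSA for 1 h at 37°C. Subconfluent cells were trypsinized, quenched with soybean trypsin inhibitor and washed in serum-free medium. 2 × 10^4 cells per well with compound, quadruplicate, 90 min at 37°C. Adherent cells were read by crystal violet at 570 nm; mean ± SE.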
smiles,measurement,setting,value
CN(C)c1ccc(CNCCC(Cc2ccccc2)c2ccc3c(c2)OCO3)cc1 (racemic),inhibition (INH),Cytochrome P450 2C9,Active
same,inhibition,Nucleic Acid [1],inactive
same,Activity,MDA-MB-231 [2],22%
same,Ki,[3],20 µM
same,inhibition at 25 µM,CYP2C9 [4],80%
same,inhibition,Nucleic Acid [5],30%
same,inhibition,MDA-MB-231 [6],Active
same,Activity,MDA-MB-231 [7],46%
same,inhibition,[8],Dose-dependent effect
same,inhibition,Nucleic Acid [9],inactive
Nc1ccc(S(=O)(=O)Nc2ccnn2-c2ccccc2)cc1 [SULFAPHENAZOLE],inhibition at 5 µM,CYP2C9 [10],69%
c1ccc(C[C@H](CCNCc2ccc3c(c2)OCO3)c2ccc3c(c2)OCO3)cc1 (racemic),inhibition,[11],inactive
same,inhibition (INH),Cytochrome P450 2C9,Active
same,inhibition,Nucleic Acid [1],inactive
same,inhibition,[12],Active
same,inhibition,[13],Active
same,Activity,[3],Dose-dependent effect
same,inhibition at 25 µM,CYP2C9 [4],80%
same,inhibition,Nucleic Acid [5],30%
same,inhibition,[14],Active
same,IC50,[15],20 µM
same,inhibition,[16],inactive
same,inhibition,Nucleic Acid [9],inactive
Cc1cc(C)cc(NC(=O)c2cnn(-c3ccc(C(C)C)cc3)c2C2CCNCC2)c1,AUC(0-inf),[17],47200 ng·h/mL
same,inhibition,[18],93%
same,inhibition,[19],60%
same,inhibition,Nucleic Acid [1],inactive
same,IC50,MDA-MB-231 [20],40 µM
same,MTD,[21],150 mg/kg
same,CL/F,[22],0.7 mL/min
same,IC50,MDA-MB-231 [23],6 µM
same,Activity,MDA-MB-231 [2],21%
same,Activity,[3],Dose-dependent effect
same,Activity,[24],20%
same,Activity,MDA-MB-231 [25],51%
same,half-life,[26],2.18 h
same,Activity,TMB-231,Active
same,inhibition at 25 µM,CYP2C9 [4],20%
same,Cmax,[27],4410 ng/mL
same,inhibition,Nucleic Acid [5],< 10%
same,IC50,HUVEC,3 µM
same,inhibition,MDA-MB-231 [6],Active
same,IC50,MDA-MB-231 [28],30 µM
same,Tmax,[29],1 h
same,IC50,MDA-MB-231 [30],45 µM
same,IC50,[8],25 µM
same,inhibition,[8],Dose-dependent effect
same,inhibition,Nucleic Acid [9],inactive
